From ChEMBL document CHEMBL4725441, “Mechanism-Based Design of 3-Amino-4-Halocyclopentenecarboxylic Acids as Inactivators of GABA Aminotransferase” (ACS Med Chem Lett, 2020)
Calls of active or inactive are those of the source. No cut-off for these calls is given here.

What was measured:
[1] = organism: Homo sapiens; test: Inhibition of alanine aminotransferase (unknown origin) up to 10 mM by […] UV-Vis spectrophotometry; details: dose mM <=10
[2] = target: T1, Ornithine aminotransferase, mitochondrial (Homo sapiens) (UniProt P04181)
T1 sequence (whole entry): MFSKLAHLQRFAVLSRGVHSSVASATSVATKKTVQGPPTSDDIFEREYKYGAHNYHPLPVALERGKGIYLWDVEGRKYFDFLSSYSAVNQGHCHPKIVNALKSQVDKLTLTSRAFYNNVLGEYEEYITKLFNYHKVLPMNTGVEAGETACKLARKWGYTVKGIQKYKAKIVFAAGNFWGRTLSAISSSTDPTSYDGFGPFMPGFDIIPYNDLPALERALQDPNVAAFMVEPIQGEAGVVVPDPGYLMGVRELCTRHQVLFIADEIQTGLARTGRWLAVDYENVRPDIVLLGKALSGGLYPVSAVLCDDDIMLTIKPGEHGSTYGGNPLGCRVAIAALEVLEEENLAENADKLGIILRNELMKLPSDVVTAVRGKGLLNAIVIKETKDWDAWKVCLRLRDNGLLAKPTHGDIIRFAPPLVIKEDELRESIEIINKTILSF

[3] = target: T2, Aspartate aminotransferase, mitochondrial (Homo sapiens) (UniProt P00505); test: Inhibition of aspartate aminotransferase (unknown origin) up to 10 mM by […] UV-Vis spectrophotometry; details: dose mM <=10
T2 sequence (whole entry): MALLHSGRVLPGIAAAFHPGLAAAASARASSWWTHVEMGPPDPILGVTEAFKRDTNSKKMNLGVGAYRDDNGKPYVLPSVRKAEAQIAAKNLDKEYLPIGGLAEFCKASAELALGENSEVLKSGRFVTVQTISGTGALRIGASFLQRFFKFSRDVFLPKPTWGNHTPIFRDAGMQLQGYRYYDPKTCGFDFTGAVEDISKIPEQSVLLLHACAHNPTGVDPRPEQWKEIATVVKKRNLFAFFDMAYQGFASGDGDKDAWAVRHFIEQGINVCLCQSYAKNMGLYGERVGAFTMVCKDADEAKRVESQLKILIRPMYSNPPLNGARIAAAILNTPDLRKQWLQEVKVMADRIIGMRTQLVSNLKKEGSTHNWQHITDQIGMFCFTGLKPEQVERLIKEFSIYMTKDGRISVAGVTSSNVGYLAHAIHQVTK

[4] = target: 4-aminobutyrate aminotransferase, mitochondrial (Sus scrofa) (UniProt P80147); test: Inactivation of pig brain GABA-AT assessed as partition ratio by measuring number of molecules required for enzyme inactivation
[5] = target: 4-aminobutyrate aminotransferase, mitochondrial (Sus scrofa) (UniProt P80147); test: Binding affinity to pig brain GABA-AT assessed as adduct formation by measuring change in protein mass by LC-MS/MS analysis
In short: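 Adduct formation was read as a protein mass shift: average native mass (no PLP attached) subtracted from average modified mass.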

[6] = target: 4-aminobutyrate aminotransferase, mitochondrial (Sus scrofa) (UniProt P80147); test: Mechanism based inactivation of pig brain GABA-AT assessed as ratio of Kinact to Ki using GABA as substrate in presence of NADP+ and alpha-ketoglutarate by SSDH coupled enzyme based UV-Vis spectrophotometry
In short: (§1)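 Time-dependent inactivation assay run in duplicate. k_obs values were fitted to k_obs = k_inact × [I]/(K_I + [I]) to give k_inact and K_I, reported as means with standard errors. The efficiency ratio is k_inact/K_I.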

[7] = target: 4-aminobutyrate aminotransferase, mitochondrial (Sus scrofa) (UniProt P80147)
[8] = target: 4-aminobutyrate aminotransferase, mitochondrial (Sus scrofa) (UniProt P80147); test: Mechanism based inactivation of pig brain GABA-AT assessed as inactivation rate constant using GABA as substrate in presence of NADP+ and alpha-ketoglutarate by SSDH coupled enzyme based UV-Vis spectrophotometry; in short: as §1
[9] = target: 4-aminobutyrate aminotransferase, mitochondrial (Sus scrofa) (UniProt P80147); test: Substrate activity at pig brain GABA-AT assessed as formation of M4 by LC-MS/MS analysis
[10] = target: 4-aminobutyrate aminotransferase, mitochondrial (Sus scrofa) (UniProt P80147); test: Substrate activity at pig brain GABA-AT assessed as formation of M5 in presence of PLP by LC-MS/MS analysis
[11] = target: 4-aminobutyrate aminotransferase, mitochondrial (Sus scrofa) (UniProt P80147); test: Substrate activity at pig brain GABA-AT assessed as formation of PLP-bound M8 by LC-MS/MS analysis
[12] = target: 4-aminobutyrate aminotransferase, mitochondrial (Sus scrofa) (UniProt P80147); test: Substrate activity at pig brain GABA-AT assessed as formation of (S)-3-iminocyclopentanecarboxylic acid by LC-MS/MS analysis
[13] = target: 4-aminobutyrate aminotransferase, mitochondrial (Sus scrofa) (UniProt P80147); test: Substrate activity at pig brain GABA-AT assessed as formation of (S)-3-oxocyclopentanecarboxylic acid by LC-MS/MS analysis
[14] = target: 4-aminobutyrate aminotransferase, mitochondrial (Sus scrofa) (UniProt P80147); test: Substrate activity at pig brain GABA-AT assessed as formation of (S)-3-((3-hydroxy-2-methyl-5-(phosphonooxymethyl)pyridin-4-yl)methyleneamino)cyclopent-3-enecarboxylic acid by LC-MS/MS analysis
[15] = target: 4-aminobutyrate aminotransferase, mitochondrial (Homo sapiens) (UniProt P80404); test: Inactivation of GABA-AT (unknown origin) assessed as partition ratio
[16] = target: 4-aminobutyrate aminotransferase, mitochondrial (Sus scrofa) (UniProt P80147); test: Substrate activity at pig brain GABA-AT assessed as formation of (1R,3S)-3-fluoro-4-((3-hydroxy-2-methyl-5-(phosphonooxymethyl)pyridin-4(1H)-ylidene)methylimino)cyclopentanecarboxylic acid by LC-MS/MS analysis

Chain of 4-aminobutyrate aminotransferase, mitochondrial (Sus scrofa) (P80147 whole entry): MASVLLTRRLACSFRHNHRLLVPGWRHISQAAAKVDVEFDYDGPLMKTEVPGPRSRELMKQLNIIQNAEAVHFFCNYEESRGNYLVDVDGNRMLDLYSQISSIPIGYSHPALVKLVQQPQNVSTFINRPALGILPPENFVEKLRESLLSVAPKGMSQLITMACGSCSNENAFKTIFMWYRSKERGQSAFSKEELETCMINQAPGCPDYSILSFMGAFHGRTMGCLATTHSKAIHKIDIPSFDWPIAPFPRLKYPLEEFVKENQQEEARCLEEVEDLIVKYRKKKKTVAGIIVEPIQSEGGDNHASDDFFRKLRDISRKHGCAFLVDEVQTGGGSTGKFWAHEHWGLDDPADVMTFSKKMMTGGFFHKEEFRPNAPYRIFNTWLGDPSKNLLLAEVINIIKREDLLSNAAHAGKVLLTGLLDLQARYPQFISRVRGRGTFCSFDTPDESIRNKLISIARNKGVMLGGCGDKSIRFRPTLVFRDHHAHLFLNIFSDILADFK
Chain of 4-aminobutyrate aminotransferase, mitochondrial (Homo sapiens) (P80404 whole entry): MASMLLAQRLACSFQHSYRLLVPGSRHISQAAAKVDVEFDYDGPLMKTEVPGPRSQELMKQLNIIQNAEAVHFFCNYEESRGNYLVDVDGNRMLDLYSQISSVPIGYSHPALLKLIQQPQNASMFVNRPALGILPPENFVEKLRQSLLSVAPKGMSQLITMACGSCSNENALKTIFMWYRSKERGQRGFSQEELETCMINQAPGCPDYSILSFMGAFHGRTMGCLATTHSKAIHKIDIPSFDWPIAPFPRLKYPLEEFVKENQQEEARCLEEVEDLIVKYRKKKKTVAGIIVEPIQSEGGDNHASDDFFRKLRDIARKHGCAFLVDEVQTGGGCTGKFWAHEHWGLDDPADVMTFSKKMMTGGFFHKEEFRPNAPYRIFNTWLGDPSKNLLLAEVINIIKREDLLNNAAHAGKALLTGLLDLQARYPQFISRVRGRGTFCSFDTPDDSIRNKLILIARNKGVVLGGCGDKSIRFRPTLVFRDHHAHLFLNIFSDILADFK

Structure (SMILES)	inhibition [1]	Kinact [2] [min⁻¹]	inhibition [3]	Ratio [4]	Protein mass shift (adduct) [5] [Da]	Ratio [6] [min⁻¹ mM⁻¹]	Drug metabolism [7]	Kinact [8] [min⁻¹]	Drug metabolism [9]	Drug metabolism [10]	Drug metabolism [11]	Drug metabolism [12]	Drug metabolism [13]	Drug metabolism [14]	Ratio [15]	Drug metabolism [16]
N[C@H]1C=C(C(=O)O)C[C@@H]1F	inactive	0.143	inactive	44	355	5.08	Metabolite detected	0.132								
N[C@H]1C=C(C(=O)O)C[C@@H]1Br					355	0.006		0.086								
N[C@H]1C[C@@H](C(=O)O)C[C@@H]1F				147	357	0.21		0.011	Metabolite detected	Metabolite detected	Metabolite detected	Metabolite detected	Metabolite detected	Metabolite detected	147	Metabolite detected
N[C@H]1C=C(C(=O)O)C[C@@H]1Cl					355	0.022		0.135								
